In ChEMBL document CHEMBL4350960, “Structural Basis for E. coli Penicillin Binding Protein (PBP) 2 Inhibition, a Platform for Drug Design” (J Med Chem, 2019) one finds inhibition and Tm data, which are given here for one compound.

Test [1] has as its target T1, Penicillin-binding protein 1A (Escherichia coli K-12) (UniProt P02918).
T1 sequence (whole entry): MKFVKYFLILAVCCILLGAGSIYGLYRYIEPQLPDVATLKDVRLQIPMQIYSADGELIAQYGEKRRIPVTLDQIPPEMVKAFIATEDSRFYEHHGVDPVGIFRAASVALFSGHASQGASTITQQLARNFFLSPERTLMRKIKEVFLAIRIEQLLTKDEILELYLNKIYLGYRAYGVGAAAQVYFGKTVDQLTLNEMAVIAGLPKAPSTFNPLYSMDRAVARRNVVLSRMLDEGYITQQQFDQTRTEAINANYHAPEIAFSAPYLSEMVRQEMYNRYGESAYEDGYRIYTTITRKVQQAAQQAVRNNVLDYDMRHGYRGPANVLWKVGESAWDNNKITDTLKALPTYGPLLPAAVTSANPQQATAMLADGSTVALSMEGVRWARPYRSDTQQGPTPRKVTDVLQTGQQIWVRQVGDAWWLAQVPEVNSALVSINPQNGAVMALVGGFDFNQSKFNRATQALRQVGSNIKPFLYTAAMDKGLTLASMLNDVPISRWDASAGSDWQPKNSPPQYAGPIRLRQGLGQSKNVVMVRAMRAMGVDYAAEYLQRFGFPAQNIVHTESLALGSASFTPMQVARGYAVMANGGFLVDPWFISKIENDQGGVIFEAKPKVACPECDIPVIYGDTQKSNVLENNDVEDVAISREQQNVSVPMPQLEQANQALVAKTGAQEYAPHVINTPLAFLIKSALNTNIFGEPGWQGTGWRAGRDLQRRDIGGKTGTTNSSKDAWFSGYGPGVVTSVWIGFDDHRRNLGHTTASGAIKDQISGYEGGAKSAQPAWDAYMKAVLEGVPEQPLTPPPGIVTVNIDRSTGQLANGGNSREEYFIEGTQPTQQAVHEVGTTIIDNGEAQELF
Description: Inhibition of Escherichia coli PBP1a up to 200 uM.

Test [2] has as its system Bacteria. Description: Inhibition of bacterial beta-lactamase KPC-2.
Test [3] relates to Escherichia coli. Description: Inhibition of Escherichia coli PBP3.
The test system of test [4] is Bacteria. As to the kind of experiment: Inhibition of bacterial beta-lactamase SHV-1.
Test [5] relates to Enterobacter cloacae. Description: Inhibition of Enterobacter cloacae P99 AmpC.
The target of test [6] is Penicillin-binding protein 3 (Pseudomonas aeruginosa) (UniProt Q51504). As to the kind of experiment: Inhibition of Pseudomonas aeruginosa PBP3 up to 200 uM.
Test [7] relates to Bacteria. As to the kind of experiment: Inhibition of bacterial beta-lactamase CTX-M-15.
Test [8] concerns the target T2, Penicillin-binding protein 1B (Escherichia coli K-12) (UniProt P02919).
T2 sequence (whole entry): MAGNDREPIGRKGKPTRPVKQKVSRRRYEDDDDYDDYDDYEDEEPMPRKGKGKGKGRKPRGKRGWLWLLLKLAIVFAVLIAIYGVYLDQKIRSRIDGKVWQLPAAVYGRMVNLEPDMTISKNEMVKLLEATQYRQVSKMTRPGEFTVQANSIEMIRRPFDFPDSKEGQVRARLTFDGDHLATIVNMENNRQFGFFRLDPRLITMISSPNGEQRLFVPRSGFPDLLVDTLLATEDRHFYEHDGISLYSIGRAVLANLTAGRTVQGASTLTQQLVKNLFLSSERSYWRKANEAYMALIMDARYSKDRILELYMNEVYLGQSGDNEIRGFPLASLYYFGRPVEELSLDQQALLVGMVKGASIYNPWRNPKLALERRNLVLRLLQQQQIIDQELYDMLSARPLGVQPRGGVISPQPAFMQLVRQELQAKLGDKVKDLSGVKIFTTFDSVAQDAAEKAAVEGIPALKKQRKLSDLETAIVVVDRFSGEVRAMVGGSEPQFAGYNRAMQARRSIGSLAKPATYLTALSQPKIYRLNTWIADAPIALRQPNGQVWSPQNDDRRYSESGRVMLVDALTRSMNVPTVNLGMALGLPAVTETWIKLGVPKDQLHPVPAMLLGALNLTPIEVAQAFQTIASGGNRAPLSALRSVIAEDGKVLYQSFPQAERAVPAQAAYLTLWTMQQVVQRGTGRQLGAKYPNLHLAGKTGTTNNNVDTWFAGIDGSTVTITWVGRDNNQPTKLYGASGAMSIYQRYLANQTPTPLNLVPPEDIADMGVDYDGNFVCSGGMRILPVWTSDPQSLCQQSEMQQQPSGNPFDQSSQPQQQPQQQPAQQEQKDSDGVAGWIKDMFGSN
Description: Inhibition of Escherichia coli PBP1b up to 200 uM.

In test [9] the target is T3, Peptidoglycan D,D-transpeptidase MrdA (Escherichia coli K-12) (UniProt P0AD65).
T3 sequence (whole entry): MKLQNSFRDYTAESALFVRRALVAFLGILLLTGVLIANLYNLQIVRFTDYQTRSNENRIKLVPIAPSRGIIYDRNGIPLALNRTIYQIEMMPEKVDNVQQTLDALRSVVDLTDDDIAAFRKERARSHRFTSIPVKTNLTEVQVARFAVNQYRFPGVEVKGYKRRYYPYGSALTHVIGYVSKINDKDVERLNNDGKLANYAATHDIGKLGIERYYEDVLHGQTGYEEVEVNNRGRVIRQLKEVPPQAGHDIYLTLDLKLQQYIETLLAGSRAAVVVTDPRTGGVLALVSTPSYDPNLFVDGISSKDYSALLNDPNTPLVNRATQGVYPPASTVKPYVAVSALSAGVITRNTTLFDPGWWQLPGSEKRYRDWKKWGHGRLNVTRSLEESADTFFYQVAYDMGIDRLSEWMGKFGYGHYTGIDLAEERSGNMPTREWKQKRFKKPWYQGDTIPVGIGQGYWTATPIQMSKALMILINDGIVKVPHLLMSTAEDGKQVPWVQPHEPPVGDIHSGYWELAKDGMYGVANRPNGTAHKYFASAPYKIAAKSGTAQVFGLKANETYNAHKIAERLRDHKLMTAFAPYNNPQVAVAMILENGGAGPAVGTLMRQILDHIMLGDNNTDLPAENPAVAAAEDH
As to the kind of experiment: Binding affinity to Escherichia coli K12 NusA-fused/His6-tagged PBP2 (57 to 615 residues) expressed in Escherichia coli BL21(DE3) assessed as melting temperature at protein to compound ratio of 1:10 measured after 30 mins using SYPRO orange dye by RT-PCR-based fluorescence assay (reference value: 47 +/- 0.5 degC). In short, it runs like this:
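Thermal unfolding was monitored with SYPRO Orange dye in a real-time PCR instrument, at a protein/ligand ratio of 1/10. Tm was taken at the inflexion point of the denaturation curve and reported ±0.5 °C.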

Test [10] concerns Bacteria. Description: Inhibition of bacterial CMY-37.
Test [11] has as its target Beta-lactamase TEM (Bacteria) (UniProt P62593). As to the kind of experiment: Inhibition of bacterial beta-lactamase TEM-1.
For test [12], the target named is T2, Penicillin-binding protein 1B (Escherichia coli K-12). As to the kind of experiment: Inhibition of Escherichia coli PBP1b.
For test [13], the target named is Penicillin-binding protein 1A (Pseudomonas aeruginosa PAO1) (UniProt Q07806). As to the kind of experiment: Inhibition of Pseudomonas aeruginosa PBP1a up to 200 uM.

Structures are written as SMILES. Activity calls are given as the source filed them. The rule behind the calls is not given here.

Sequence of Beta-lactamase TEM (Bacteria) (P62593 whole entry): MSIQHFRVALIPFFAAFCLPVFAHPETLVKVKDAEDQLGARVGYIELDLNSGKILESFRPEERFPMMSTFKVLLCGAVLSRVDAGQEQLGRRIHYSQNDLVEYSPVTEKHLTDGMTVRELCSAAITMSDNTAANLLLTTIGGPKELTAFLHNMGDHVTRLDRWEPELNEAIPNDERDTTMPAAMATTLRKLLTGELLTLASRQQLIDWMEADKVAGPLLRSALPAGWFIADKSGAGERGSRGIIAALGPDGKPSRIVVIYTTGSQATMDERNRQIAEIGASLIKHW
Sequence of Penicillin-binding protein 3 (Pseudomonas aeruginosa) (Q51504 as listed by the source): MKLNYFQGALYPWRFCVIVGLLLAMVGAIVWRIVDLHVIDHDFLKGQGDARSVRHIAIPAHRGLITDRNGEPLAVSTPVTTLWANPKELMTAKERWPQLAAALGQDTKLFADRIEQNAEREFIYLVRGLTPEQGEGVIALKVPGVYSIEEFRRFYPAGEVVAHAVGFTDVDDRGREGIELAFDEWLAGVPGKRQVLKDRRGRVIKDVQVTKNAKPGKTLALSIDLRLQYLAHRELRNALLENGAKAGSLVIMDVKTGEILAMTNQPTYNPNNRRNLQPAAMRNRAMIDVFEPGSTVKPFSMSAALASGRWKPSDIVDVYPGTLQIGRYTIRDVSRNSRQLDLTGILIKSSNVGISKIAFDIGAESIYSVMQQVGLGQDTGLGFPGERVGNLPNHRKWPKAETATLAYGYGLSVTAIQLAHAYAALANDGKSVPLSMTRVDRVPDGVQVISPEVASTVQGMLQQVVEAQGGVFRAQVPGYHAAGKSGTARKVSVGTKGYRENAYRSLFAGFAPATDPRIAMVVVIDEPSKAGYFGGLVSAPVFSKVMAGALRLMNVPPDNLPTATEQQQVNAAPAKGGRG
Sequence of Penicillin-binding protein 1A (Pseudomonas aeruginosa PAO1) (Q07806 whole entry): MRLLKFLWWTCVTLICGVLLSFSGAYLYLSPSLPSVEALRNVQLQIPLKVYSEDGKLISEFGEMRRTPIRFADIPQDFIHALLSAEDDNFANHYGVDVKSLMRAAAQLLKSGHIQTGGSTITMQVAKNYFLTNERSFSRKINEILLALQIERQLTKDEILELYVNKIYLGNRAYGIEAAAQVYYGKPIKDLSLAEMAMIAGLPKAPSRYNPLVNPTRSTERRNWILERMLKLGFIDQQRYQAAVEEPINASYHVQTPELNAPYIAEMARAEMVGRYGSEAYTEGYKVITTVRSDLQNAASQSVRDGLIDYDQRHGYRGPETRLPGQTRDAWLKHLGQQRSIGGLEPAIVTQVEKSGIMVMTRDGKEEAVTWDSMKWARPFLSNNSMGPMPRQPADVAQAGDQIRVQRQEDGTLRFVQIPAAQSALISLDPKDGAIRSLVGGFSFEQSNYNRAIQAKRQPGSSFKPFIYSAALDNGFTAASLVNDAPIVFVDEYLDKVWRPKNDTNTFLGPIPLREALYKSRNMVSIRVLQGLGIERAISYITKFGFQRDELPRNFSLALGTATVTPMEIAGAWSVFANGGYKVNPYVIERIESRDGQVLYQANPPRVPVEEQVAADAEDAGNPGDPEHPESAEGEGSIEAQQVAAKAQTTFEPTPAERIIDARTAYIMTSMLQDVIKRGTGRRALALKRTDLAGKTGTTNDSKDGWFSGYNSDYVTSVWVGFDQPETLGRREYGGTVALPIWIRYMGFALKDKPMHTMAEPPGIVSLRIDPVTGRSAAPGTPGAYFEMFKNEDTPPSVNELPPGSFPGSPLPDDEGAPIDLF

In the case of `NC[C@@H]1C=C(c2cnco2)[C@@H]2CN1C(=O)N2OS(=O)(=O)O` (relative stereo), the inhibition entry in test [1], in test [3], in test [6], in test [8], in [12] and in test [13] was “inactive” each time. The inhibition entry in test [2], in [4], in test [5], in test [7], in [10] and in test [11] was “Active” each time. Also, the Tm in test [9] came out at 55.5 °C.
